We go through six compounds from ChEMBL document CHEMBL1938276, “Design and synthesis of 2-heterocyclyl-3-arylthio-1H-indoles as potent tubulin polymerization and cell growth inhibitors with improved metabolic stability” (J Med Chem, 2011).

Data set [1] in a line: Cmax in nude CD-1 mouse at 15 mg/kg, po by UPLC analysis. The data set is classed as ADME, organism-based. Further details: dose 15 mg/kg, route oral. The following applies: in vivo. The gist of the method: (§1)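 Male nude CD-1 mice, 4 weeks old; single iv rapid bolus 5 mg/kg in 3% DMSO + 30% PEG400 + 0.9% NaCl, or oral gavage 15 mg/kg in 5% DMSO + 20% PEG400 + water. Blood sampled at multiple times after dosing; plasma proteins precipitated, samples stored at −80 °C, quantified by UPLC-ESI triple-quadrupole MS/MS.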

Data set [2] relates to Mus musculus. As to the kind of experiment: Volume of distribution at steady state in nude CD-1 mouse at 5 mg/kg, iv and 15 mg/kg, po by UPLC analysis. It counts as ADME, organism-based. Particulars: in vivo. A digest of the protocol:
as §1

Data set [3] in a line: AUC ( 0 to infinity) in nude CD-1 mouse at 15 mg/kg, po by UPLC analysis. It counts as ADME, organism-based. Details: time infinity, dose 15 mg/kg, route oral. Particulars: plasma. The gist of the method:
as §1

A short description of data set [4]: AUC ( 0 to infinity) in nude CD-1 mouse at 5 mg/kg, iv by UPLC analysis. The following applies: plasma. The data set is classed as ADME, organism-based. Details: time infinity, dose 5 mg/kg, route intravenous. The gist of the method:
as §1

Data set [5] has as its system Mus musculus. As to the kind of experiment: Oral bioavailability in nude CD-1 mouse at 15 mg/kg by UPLC analysis. The data set is classed as ADME, organism-based. The following applies: in vivo. The gist of the method:
as §1

The nature of data set [6]: Tmax in nude CD-1 mouse at 15 mg/kg, po by UPLC analysis. It counts as ADME, organism-based. Further details: dose 15 mg/kg, route oral. The following applies: in vivo. The gist of the method: as §1
A short description of data set [7]: Cmax in nude CD-1 mouse at 5 mg/kg, iv by UPLC analysis. The data set is classed as ADME, organism-based. Further details: dose 5 mg/kg, route intravenous. Particulars: in vivo. The gist of the method:
as §1

For data set [8], the system named is HeLa. Nature of the data set: Induction apoptosis in human HeLa cells assessed as caspase -3 activity at 100 nM after 24 hrs by single-cell immunofluorescence assay. It counts as functional, cell-based.
In data set [9] the test system is A549. As to the kind of experiment: Antiproliferative activity against human A549 cells assessed as growth inhibition after 48 hrs by MTT assay. The following applies: A549, 48 h.
Data set [10] in a line: Growth inhibition of human HSMC cells after 48 hrs by MTT assay. The data set is classed as cell-based.
For data set [11], the system named is HeLa. As to the kind of experiment: Induction apoptosis in human HeLa cells at 20 nM after 24 hrs by Annexin V-based flow cytometry analysis. It counts as functional, cell-based.
Data set [12] in a line: Growth inhibition of potorous tridactylus PtK2 cells after 48 hrs by MTT assay. The data set is classed as cell-based. Particulars: PtK2, 48 h.
The test system of data set [13] is HeLa. Nature of the data set: Cell cycle arrest in human HeLa cells assessed as accumulation at G2/M phase at 20 nM after 24 hrs by propidium iodide staining based flow cytometry analysis (reference value: 0.10 %). It counts as functional.
Data set [14] has as its system A10. Nature of the data set: Growth inhibition of rat A10 cells after 48 hrs by MTT assay. It counts as cell-based. Particulars: A10, 48 h.
Data set [15] has as its system HeLa. Nature of the data set: Induction of mitotic arrest in human HeLa cells assessed as accumulation at G2/M phase at 2 to 20 nM after 24 hrs by flow cytometry analysis relative to control. The data set is classed as functional, cell-based.
In data set [16] the test system is HeLa. Nature of the data set: Induction apoptosis in human HeLa cells at 10 nM after 24 hrs by Annexin V-based flow cytometry analysis. The data set is classed as functional, cell-based.
The test system of data set [17] is HT-29. Nature of the data set: Antiproliferative activity against human HT-29 cells assessed as growth inhibition after 48 hrs by MTT assay. The data set is classed as functional, cell-based. The following applies: HT-29, 48 h.
Data set [18] relates to HUVEC. As to the kind of experiment: Growth inhibition of HUVEC cells after 48 hrs by MTT assay. The data set is classed as cell-based. The following applies: Homo sapiens.
The test system of data set [19] is HeLa. Nature of the data set: Induction apoptosis in human HeLa cells at 20 nM after 24 hrs by Annexin V-based flow cytometry analysis.
Data set [20] deals with Liver microsomes. As to the kind of experiment: Metabolic stability in human liver microsomes assessed as compound remaining after 30 mins by LC-MS/MS analysis. It counts as ADME, Microsome. The following applies: 0.5 h. A digest of the protocol: (§2)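 Compound at 1 μM final, in duplicate, preincubated 10 min at 37 °C with liver microsomes (0.5 mg/mL final) in potassium phosphate buffer pH 7.4 with 3 mM MgCl2; started with NADP/glucose-6-phosphate/G6P dehydrogenase. Samples taken 0–30 min, quenched in acetonitrile, quantified by LC-MS/MS; percent remaining at 30 min versus time zero peak area; no-cofactor control included.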

For data set [21], the system named is Liver. Nature of the data set: Metabolic stability in mouse liver microsomes assessed as compound remaining after 30 mins by LC-Ms/Ms analysis. It counts as ADME, Microsome. The following applies: 0.5 h. The gist of the method:
as §2

Data set [22] concerns OVCAR-8. Nature of the data set: cells. The following applies: Homo sapiens, OVCAR-8, 96 h.
A short description of data set [23]: Growth inhibition of doxorubicin-resistant human NCI-ADR-RES cells overexpressing P-glycoprotein after 96 hrs. It counts as functional, cell-based.

Activity calls are given as the source filed them. No cut-off for these calls is given here.

Consider `COc1cc(Sc2c(-c3cc[nH]c3)[nH]c3ccccc23)cc(OC)c1OC`, for which the results for the Cmax in data set [1] and in [7] were 1340 ng/mL and 35.7 ng/mL, respectively. This compound yielded a Vdss in [2] of 1.59 L/kg. Besides, the AUC(0-inf) is 9720 ng·h/mL in data set [3] and 2910 ng·h/mL in data set [4]. In [5], this compound displayed an F of 110%. In addition, the Tmax in data set [6] was 2 h.
Consider `COc1ccc(/C=C\c2cc(OC)c(OC)c(OC)c2)cc1O` [COMBRETASTATIN A4], for which the result in [8], in [11], in data set [15], in [16] and in data set [19] was Active. Moreover, the IC50 was over 10000 nM in [9]; 5 nM in data set [10]; 3 nM in data set [12]; 1 nM in data set [14]; over 10000 nM in [17]; 1 nM in data set [18]. Also, in data set [13], the Activity is 80%.
With `CCOc1ccc2ccc(=O)oc2c1` [ETHOXYCOUMARIN], the values for the Stability in [20] and in data set [21] were 6.6% and 0.07%, respectively.
In [22], `CC(=O)O[C@H]1C(=O)[C@@]2(C)[C@H]([C@H](OC(=O)c3ccccc3)[C@]3(O)C[C@H](OC(=O)[C@H](O)[C@@H](NC(=O)c4ccccc4)c4ccccc4)C(C)=C1C3(C)C)[C@]1(OC(C)=O)CO[C@@H]1C[C@@H]2O` [PACLITAXEL] yielded an IC50 of 2 nM.
In the case of `CC[C@]1(O)C[C@@H]2CN(CCc3c([nH]c4ccccc34)[C@@](C(=O)OC)(c3cc4c(cc3OC)N(C)[C@H]3[C@@](O)(C(=O)OC)[C@H](OC(C)=O)[C@]5(CC)C=CCN6CC[C@]43[C@@H]65)C2)C1` [VINBLASTINE], the result in [8], in data set [11], in data set [15], in data set [16] and in [19] was Active. This compound also had an IC50 in data set [22] of 15 nM. Moreover, the Activity in data set [13] worked out at 80%.
Consider `CCC1=C[C@@H]2CN(C1)Cc1c([nH]c3ccccc13)[C@@](C(=O)OC)(c1cc3c(cc1OC)N(C)[C@H]1[C@@](O)(C(=O)OC)[C@H](OC(C)=O)[C@]4(CC)C=CCN5CC[C@]31[C@@H]54)C2` [VINORELBINE], for which the IC50 in [23] was 5000 nM.
